Results published in ChEMBL document CHEMBL5303300, “EUbOPEN Chemogenomics Library - Multiplex” (2023).
Values joined by “and” are separate entries in the source; they are usually repeats but may differ in a detail not shown here. Identical values can stand only once. *1 amine or outer side, *2 acyl side, *3 side chain or, on linkers, in order; H or OH if unused. Where a SMILES comes first, the peptide text is derived from it. Bridges are numbered along the chain shown (N, C = ends). Roman numbers before positions name the chains, in order. [ ]: non-standard residue; d: D form. Hexamethylenediamine = C(CCCN[*:2])CCN[*:1]; Dip = N[C@H](C(=O)O)C(c1ccccc1)c1ccccc1; Chg = N[C@H](C(=O)O)C1CCCCC1; NMeA = CN[C@@H](C)C(=O)O

How the values were obtained:
HEK-293T = assay: Multiplex assay against HEK293T; type: toxicity, cell-based; conditions: human, number of replicates 2
Procedure, shortened: (§1)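 At seeding, live cells were stained with Hoechst33342, BioTracker Green Microtubule Cytoskeleton Dye, MitoTracker Red and Annexin V Alexa Fluor 680. After compound addition they were imaged on a CQ1 microscope at 37°C and 5% CO2, and CellPathfinder machine-learning gating sorted them into Hoechst high-intensity objects or normal cells, with normal cells further split into healthy, pyknosed or fragmented nuclei and pyknosed cells into mitotic or apoptotic. Tubulin, mitochondrial-mass and membrane-permeability phenotypes are given as per cents of cells with healthy nuclei.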

Fibroblast = assay: Multiplex assay against human fibroblast; type: toxicity, cell-based; conditions: number of replicates 2; procedure, shortened: as §1
[1] = 12 h, 1 µM, compound concentration 1 uM
[2] = 12 h, 10 µM, compound concentration 10 uM
[3] = 24 h, 1 µM, compound concentration 1 uM
[4] = 24 h, 10 µM, compound concentration 10 uM
[5] = 48 h, 1 µM, compound concentration 1 uM
[6] = 48 h, 10 µM, compound concentration 10 uM

CN[C@@H](C)C(=O)N[C@H](C(=O)N1CCC[C@H]1C(=O)N[C@H](C(=O)NCCCCCCNC(=O)[C@@H](NC(=O)[C@@H]1CCCN1C(=O)[C@@H](NC(=O)[C@H](C)NC)C1CCCCC1)C(c1ccccc1)c1ccccc1)C(c1ccccc1)c1ccccc1)C1CCCCC1 (I: H-[NMeA][Chg]P[Dip] / II: H-[NMeA][Chg]P[Dip]; linker I:C-II:C via Hexamethylenediamine)
Population Apoptotic (%) (HEK-293T; [1]): 45% and 56% | Population Fragmented Nuclei (%) (HEK-293T; [1]): 3% and 1% | Population Healthy Nuclei (%) (HEK-293T; [1]): 85% | Population Hoechst High Intensity Objects (%) (HEK-293T; [1]): 7% and 5% | Population Membrane Permeable-Phenotype (%) (HEK-293T; [1]): 2% | Population Mitochondria Different-Phenotype (%) (HEK-293T; [1]): 27% and 23% | Population Mitotic Cells (%) (HEK-293T; [1]): 54% and 43% | Population Normal (%) (HEK-293T; [1]): 92% and 94% | Population Pyknosed Nuclei (%) (HEK-293T; [1]): 10% and 13% | Population Tubulin-Different-Phenotype (%) (HEK-293T; [1]): 59% and 58% | Total Cell Count (HEK-293T; [1]): 599 and 505 | Population Apoptotic (%) (HEK-293T; [2]): 83% and 76% | Population Fragmented Nuclei (%) (HEK-293T; [2]): 4% and 2% | Population Healthy Nuclei (%) (HEK-293T; [2]): 75% and 79% | Population Hoechst High Intensity Objects (%) (HEK-293T; [2]): 12% and 5% | Population Membrane Permeable-Phenotype (%) (HEK-293T; [2]): 3% and 0% | Population Mitochondria Different-Phenotype (%) (HEK-293T; [2]): 76% | Population Mitotic Cells (%) (HEK-293T; [2]): 16% and 23% | Population Normal (%) (HEK-293T; [2]): 87% and 94% | Population Pyknosed Nuclei (%) (HEK-293T; [2]): 20% and 17% | Population Tubulin-Different-Phenotype (%) (HEK-293T; [2]): 96% and 98% | Total Cell Count (HEK-293T; [2]): 501 and 525 | Population Apoptotic (%) (HEK-293T; [3]): 43% and 54% | Population Fragmented Nuclei (%) (HEK-293T; [3]): 5% and 3% | Population Healthy Nuclei (%) (HEK-293T; [3]): 87% | Population Hoechst High Intensity Objects (%) (HEK-293T; [3]): 6% and 7% | Population Membrane Permeable-Phenotype (%) (HEK-293T; [3]): 2% and 1% | Population Mitochondria Different-Phenotype (%) (HEK-293T; [3]): 16% and 20% | Population Mitotic Cells (%) (HEK-293T; [3]): 56% and 45% | Population Normal (%) (HEK-293T; [3]): 93% | Population Pyknosed Nuclei (%) (HEK-293T; [3]): 7% and 8% | Population Tubulin-Different-Phenotype (%) (HEK-293T; [3]): 40% and 44% | Total Cell Count (HEK-293T; [3]): 944 and 671 | Population Apoptotic (%) (HEK-293T; [4]): 79% and 67% | Population Fragmented Nuclei (%) (HEK-293T; [4]): 7% and 4% | Population Healthy Nuclei (%) (HEK-293T; [4]): 66% and 80% | Population Hoechst High Intensity Objects (%) (HEK-293T; [4]): 12% and 7% | Population Membrane Permeable-Phenotype (%) (HEK-293T; [4]): 1% and 0% | Population Mitochondria Different-Phenotype (%) (HEK-293T; [4]): 85% and 82% | Population Mitotic Cells (%) (HEK-293T; [4]): 20% and 32% | Population Normal (%) (HEK-293T; [4]): 87% and 92% | Population Pyknosed Nuclei (%) (HEK-293T; [4]): 26% and 15% | Population Tubulin-Different-Phenotype (%) (HEK-293T; [4]): 92% and 95% | Total Cell Count (HEK-293T; [4]): 463 and 559 | Population Apoptotic (%) (HEK-293T; [5]): 19% and 25% | Population Fragmented Nuclei (%) (HEK-293T; [5]): 9% and 7% | Population Healthy Nuclei (%) (HEK-293T; [5]): 86% and 87% | Population Hoechst High Intensity Objects (%) (HEK-293T; [5]): 6% and 8% | Population Membrane Permeable-Phenotype (%) (HEK-293T; [5]): 3% and 0% | Population Mitochondria Different-Phenotype (%) (HEK-293T; [5]): 2% and 5% | Population Mitotic Cells (%) (HEK-293T; [5]): 80% and 74% | Population Normal (%) (HEK-293T; [5]): 93% and 91% | Population Pyknosed Nuclei (%) (HEK-293T; [5]): 3% and 5% | Population Tubulin-Different-Phenotype (%) (HEK-293T; [5]): 18% and 25% | Total Cell Count (HEK-293T; [5]): 2232 and 1305 | Population Apoptotic (%) (HEK-293T; [6]): 80% and 75% | Population Fragmented Nuclei (%) (HEK-293T; [6]): 9% and 7% | Population Healthy Nuclei (%) (HEK-293T; [6]): 72% and 74% | Population Hoechst High Intensity Objects (%) (HEK-293T; [6]): 9% and 10% | Population Membrane Permeable-Phenotype (%) (HEK-293T; [6]): 4% and 2% | Population Mitochondria Different-Phenotype (%) (HEK-293T; [6]): 53% and 56% | Population Mitotic Cells (%) (HEK-293T; [6]): 19% and 24% | Population Normal (%) (HEK-293T; [6]): 90% and 89% | Population Pyknosed Nuclei (%) (HEK-293T; [6]): 18% and 17% | Population Tubulin-Different-Phenotype (%) (HEK-293T; [6]): 82% and 84% | Total Cell Count (HEK-293T; [6]): 653 and 709 | Population Apoptotic (%) (Fibroblast; [1]): 29% and 33% | Population Fragmented Nuclei (%) (Fibroblast; [1]): 14% and 9% | Population Healthy Nuclei (%) (Fibroblast; [1]): 64% and 70% | Population Hoechst High Intensity Objects (%) (Fibroblast; [1]): 0% | Population Membrane Permeable-Phenotype (%) (Fibroblast; [1]): 5% and 3% | Population Mitochondria Different-Phenotype (%) (Fibroblast; [1]): 0% and 3% | Population Mitotic Cells (%) (Fibroblast; [1]): 70% and 66% | Population Normal (%) (Fibroblast; [1]): 100% | Population Pyknosed Nuclei (%) (Fibroblast; [1]): 21% and 20% | Population Tubulin-Different-Phenotype (%) (Fibroblast; [1]): 18% and 9% | Total Cell Count (Fibroblast; [1]): 205 and 174 | Population Apoptotic (%) (Fibroblast; [2]): 43% and 60% | Population Fragmented Nuclei (%) (Fibroblast; [2]): 15% and 11% | Population Healthy Nuclei (%) (Fibroblast; [2]): 55% | Population Hoechst High Intensity Objects (%) (Fibroblast; [2]): 0% | Population Membrane Permeable-Phenotype (%) (Fibroblast; [2]): 4% and 3% | Population Mitochondria Different-Phenotype (%) (Fibroblast; [2]): 6% and 15% | Population Mitotic Cells (%) (Fibroblast; [2]): 56% and 39% | Population Normal (%) (Fibroblast; [2]): 100% and 99% | Population Pyknosed Nuclei (%) (Fibroblast; [2]): 29% and 33% | Population Tubulin-Different-Phenotype (%) (Fibroblast; [2]): 59% and 55% | Total Cell Count (Fibroblast; [2]): 210 and 251 | Population Apoptotic (%) (Fibroblast; [3]): 43% and 45% | Population Fragmented Nuclei (%) (Fibroblast; [3]): 9% and 10% | Population Healthy Nuclei (%) (Fibroblast; [3]): 68% and 66% | Population Hoechst High Intensity Objects (%) (Fibroblast; [3]): 0% | Population Membrane Permeable-Phenotype (%) (Fibroblast; [3]): 5% and 4%
